Measured values taken from ChEMBL document CHEMBL5236549, “Discovery of 2-Sulfinyl-Diazabicyclooctane Derivatives, Potential Oral β-Lactamase Inhibitors for Infections Caused by Serine β-Lactamase-Producing Enterobacterales” (J Med Chem, 2021).
≈ marks a conversion by molar mass, not a printed value. One block for each compound: values may come before it.

Key:
Escherichia coli [1] = experiment: Antibacterial activity against Escherichia coli ATCC SR09613 assessed as reduction in bacterial growth by measuring minimum […] concentration incubated for 16 to 24 hrs by CLSI based two-fold serial dilution method; format: functional; conditions: time 16-24 hrs
Method in brief: (§1)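 MPC₁ by broth microdilution: twofold serial dilutions of inhibitor in cation-adjusted Mueller Hinton broth containing ceftibuten at 1 μg/mL. Inoculum about 5 × 10⁴ cfu/well final, set from OD625. Incubation at 35 °C for 16−20 h. […] N = 1.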

Klebsiella pneumoniae [2] = experiment: Antibacterial activity against Klebsiella pneumoniae SR100758 assessed as reduction in bacterial growth by measuring minimum […] concentration incubated for 16 to 24 hrs by CLSI based two-fold serial dilution method; format: functional; conditions: time 16-24 hrs
Method in brief: (§2)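 Inhibitor twofold serially diluted in cation-adjusted Mueller Hinton broth containing ceftibuten 1 μg/mL. About 5 × 10⁴ cfu/well, 35 °C for 16−20 h. […] N = 1.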

Klebsiella pneumoniae [3] = experiment: Antibacterial activity against Klebsiella pneumoniae SR201325 assessed as inhibition of bacterial growth incubated for 16 to 20 hrs by CLSI based two-fold serial dilution method
Klebsiella pneumoniae [4] = experiment: Antibacterial activity against Klebsiella pneumoniae SR200487 assessed as inhibition of bacterial growth incubated for 16 to 24 hrs by CLSI based two-fold serial dilution method; format: functional; conditions: time 16-24 hrs
Method in brief: (§3)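 CLSI broth microdilution in cation-adjusted Mueller Hinton broth, twofold serial dilutions, about 5 × 10⁴ cfu/well from OD625, 35 °C for 16−20 h. MIC is the lowest concentration with no visible growth.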

Klebsiella pneumoniae [5] = experiment: Antibacterial activity against Klebsiella pneumoniae SR201325 assessed as reduction in bacterial growth by measuring minimum […] concentration incubated for 16 to 24 hrs by CLSI based two-fold serial dilution method; format: functional; conditions: time 16-24 hrs; method in brief: as §2
Klebsiella pneumoniae [6] = experiment: Antibacterial activity against Klebsiella pneumoniae ATCC SR201218 assessed as reduction in bacterial growth by measuring minimum […] concentration incubated for 16 to 24 hrs by CLSI based two-fold serial dilution method; format: functional; conditions: time 16-24 hrs; method in brief: as §1
Klebsiella pneumoniae [7] = experiment: Antibacterial activity against Klebsiella pneumoniae SR09635 assessed as reduction in bacterial growth by measuring minimum […] concentration incubated for 16 to 20 hrs by CLSI based two-fold serial dilution method; conditions: time 16-20 hrs
Enterobacter cloacae [8] = experiment: Antibacterial activity against Enterobacter cloacae SR200030 assessed as reduction in bacterial growth by measuring minimum […] concentration incubated for 16 to 24 hrs by CLSI based two-fold serial dilution method; format: functional; conditions: time 16-24 hrs; method in brief: as §2
Klebsiella pneumoniae [9] = experiment: Antibacterial activity against Klebsiella pneumoniae SR100758 assessed as inhibition of bacterial growth incubated for 16 to 24 hrs by CLSI based two-fold serial dilution method; format: functional; conditions: time 16-24 hrs; method in brief: as §3
[10] = Inhibition of bacterial beta-lactamase OXA-48 using nitrocefin as substrate incubated for 20 mins; design: species or system Bacteria
Method in brief: (§4)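 Nitrocefin hydrolysis read by absorbance. Enzyme titrated to give about 0.2 absorbance change over the no-enzyme control. Enzyme added to nitrocefin (final 50 μg/mL) plus inhibitor, no preincubation, read after 20 min at 35 °C. IC50 is 50% reduction of hydrolysis. N = 1.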

Escherichia coli [11] = experiment: Antibacterial activity against Escherichia coli ATCC SR34100 assessed as reduction in bacterial growth by measuring minimum […] concentration incubated for 16 to 24 hrs by CLSI based two-fold serial dilution method; format: functional; conditions: time 16-24 hrs; method in brief: as §1
[12] = Inhibition of bacterial beta-lactamase KPC-2 using nitrocefin as substrate incubated for 20 mins; design: species or system Bacteria; method in brief: as §4
Escherichia coli [13] = experiment: Antibacterial activity against Escherichia coli ATCC SR09613 assessed as inhibition of bacterial growth incubated for 16 to 20 hrs by CLSI based two-fold serial dilution method
Klebsiella pneumoniae [14] = experiment: Antibacterial activity against Klebsiella pneumoniae SR200487 assessed as reduction in bacterial growth by measuring minimum […] concentration incubated for 16 to 20 hrs by CLSI based two-fold serial dilution method; conditions: time 16-20 hrs
Klebsiella pneumoniae [15] = experiment: Antibacterial activity against Klebsiella pneumoniae SR200263 assessed as reduction in bacterial growth by measuring minimum […] concentration incubated for 16 to 20 hrs by CLSI based two-fold serial dilution method; conditions: time 16-20 hrs
Klebsiella pneumoniae [16] = experiment: Antibacterial activity against Klebsiella pneumoniae SR09603 assessed as reduction in bacterial growth by measuring minimum […] concentration incubated for 16 to 20 hrs by CLSI based two-fold serial dilution method; conditions: time 16-20 hrs
Klebsiella pneumoniae [17] = experiment: Antibacterial activity against Klebsiella pneumoniae ATCC SR201218 assessed as inhibition of bacterial growth incubated for 16 to 20 hrs by CLSI based two-fold serial dilution method
Enterobacter cloacae [18] = experiment: Antibacterial activity against Enterobacter cloacae SR36276 assessed as inhibition of bacterial growth incubated for 16 to 20 hrs by CLSI based two-fold serial dilution method
Klebsiella pneumoniae [19] = experiment: Antibacterial activity against Klebsiella pneumoniae SR09635 assessed as inhibition of bacterial growth incubated for 16 to 20 hrs by CLSI based two-fold serial dilution method
[20] = Inhibition of bacterial beta-lactamase CMY-2 using nitrocefin as substrate incubated for 20 mins; design: species or system Bacteria; method in brief: as §4
Enterobacter cloacae [21] = experiment: Antibacterial activity against Enterobacter cloacae SR100108 assessed as reduction in bacterial growth by measuring minimum […] concentration incubated for 16 to 20 hrs by CLSI based two-fold serial dilution method; conditions: time 16-20 hrs
Klebsiella pneumoniae [22] = experiment: Antibacterial activity against Klebsiella pneumoniae SR200263 assessed as inhibition of bacterial growth incubated for 16 to 24 hrs by CLSI based two-fold serial dilution method; format: functional; conditions: time 16-24 hrs; method in brief: as §3
Klebsiella pneumoniae [23] = experiment: Antibacterial activity against Klebsiella pneumoniae ATCC BAA1705 assessed as inhibition of bacterial growth incubated for 16 to 20 hrs by CLSI based two-fold serial dilution method
Enterobacter cloacae [24] = experiment: Antibacterial activity against Enterobacter cloacae SR100108 assessed as inhibition of bacterial growth incubated for 16 to 20 hrs by CLSI based two-fold serial dilution method
Klebsiella pneumoniae [25] = experiment: Antibacterial activity against Klebsiella pneumoniae ATCC BAA1705 assessed as reduction in bacterial growth by measuring minimum potentiating concentration incubated for 16 to 20 hrs by CLSI based two-fold serial dilution method; conditions: time 16-20 hrs
Enterobacter cloacae [26] = experiment: Antibacterial activity against Enterobacter cloacae SR200030 assessed as inhibition of bacterial growth incubated for 16 to 24 hrs by CLSI based two-fold serial dilution method; format: functional; conditions: time 16-24 hrs; method in brief: as §3
Klebsiella pneumoniae [27] = experiment: Antibacterial activity against Klebsiella pneumoniae SR09603 assessed as inhibition of bacterial growth incubated for 16 to 20 hrs by CLSI based two-fold serial dilution method
Enterobacter cloacae [28] = experiment: Antibacterial activity against Enterobacter cloacae SR36276 assessed as reduction in bacterial growth by measuring minimum […] concentration incubated for 16 to 20 hrs by CLSI based two-fold serial dilution method; conditions: time 16-20 hrs
Escherichia coli [29] = experiment: Antibacterial activity against Escherichia coli ATCC SR34100 assessed as inhibition of bacterial growth incubated for 16 to 20 hrs by CLSI based two-fold serial dilution method
[30] = AUC in dog at 10 mg/kg,po by LC/MS/MS analysis; format: ADME, organism-based, Canis lupus familiaris; design: dose 10 mg/kg, route po; conditions: in vivo
Method in brief: (§5)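 Plasma of the parent acid measured by LC/MS/MS (methanol precipitation, positive ESI, external standard); oral values follow prodrug dosing (rat fed, dog and monkey fasted). AUC from 0 h to last time point by linear trapezoid; F from oral AUC versus iv AUC of the parent. N = 2 (rat, dog), N = 3 (monkey, mouse).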

[31] = Cmax in rat at 5 mg/kg,po by LC/MS/MS analysis; format: ADME, organism-based; design: dose 5 mg/kg, route po; conditions: in vivo; method in brief: as §5
[32] = Cmax in monkey at 10 mg/kg,po by LC/MS/MS analysis; format: ADME, organism-based, Macaca mulatta; design: dose 10 mg/kg, route po; conditions: rhesus monkey, in vivo; method in brief: as §5
[33] = Oral bioavailability in rat at 5 mg/kg by LC/MS/MS analysis; format: ADME, organism-based; conditions: in vivo; method in brief: as §5
[34] = Stability of the compound in phosphate buffer at pH 7.0 assessed as parent compound remaining at 40 degreeC measured after 16 hrs; format: physicochemical; conditions: read-out: Stability
Method in brief: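 Compound held in pH 7.0 phosphate buffer at 40 °C for 16 h; amount remaining reported as %.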

[35] = Tmax in dog at 10 mg/kg,po by LC/MS/MS analysis; format: ADME, organism-based, Canis lupus familiaris; conditions: in vivo
[36] = Tmax in rat at 5 mg/kg,po by LC/MS/MS analysis; format: ADME, organism-based; conditions: in vivo
[37] = Oral bioavailability in monkey at 10 mg/kg by LC/MS/MS analysis; format: ADME, organism-based, Macaca mulatta; conditions: rhesus monkey, in vivo; method in brief: as §5
[38] = AUC in rat at 5 mg/kg,po by LC/MS/MS analysis; format: ADME, organism-based; design: dose 5 mg/kg, route po; conditions: in vivo; method in brief: as §5
[39] = Cmax in dog at 10 mg/kg,po by LC/MS/MS analysis; format: ADME, organism-based, Canis lupus familiaris; design: dose 10 mg/kg, route po; conditions: in vivo; method in brief: as §5
[40] = Tmax in monkey at 10 mg/kg,po by LC/MS/MS analysis; format: ADME, organism-based, Macaca mulatta; conditions: rhesus monkey, in vivo
[41] = Oral bioavailability in dog at 10 mg/kg by LC/MS/MS analysis; format: ADME, organism-based, Canis lupus familiaris; conditions: in vivo; method in brief: as §5
[42] = AUC in monkey at 10 mg/kg,po by LC/MS/MS analysis; format: ADME, organism-based, Macaca mulatta; design: dose 10 mg/kg, route po; conditions: rhesus monkey, in vivo; method in brief: as §5

Structure (SMILES): NC(=O)[C@@H]1CC[C@@H]2CN1C(=O)N2OS(=O)(=O)O [AVIBACTAM]
- MPC (Escherichia coli [1]): 0.5 µg/mL
- MPC (Klebsiella pneumoniae [2]): 2 µg/mL
- MIC (Klebsiella pneumoniae [3]): 32 µg/mL (≈ 121 µM)
- MIC (Klebsiella pneumoniae [4]): > 32 µg/mL
- MPC (Klebsiella pneumoniae [5]): 2 µg/mL
- MPC (Klebsiella pneumoniae [6]): 1 µg/mL
- MPC (Klebsiella pneumoniae [7]): 0.5 µg/mL
- MPC (Enterobacter cloacae [8]): 16 µg/mL
- MIC (Klebsiella pneumoniae [9]): > 32 µg/mL
- IC50 [10]: 5.7 µM
- MPC (Escherichia coli [11]): 0.125 µg/mL
- IC50 [12]: 0.072 µM
- MIC (Escherichia coli [13]): 16 µg/mL (≈ 60.3 µM)
- MPC (Klebsiella pneumoniae [14]): 4 µg/mL
- MPC (Klebsiella pneumoniae [15]): 0.063 µg/mL
- MPC (Klebsiella pneumoniae [16]): 8 µg/mL
- MIC (Klebsiella pneumoniae [17]): > 32 µg/mL
- MIC (Enterobacter cloacae [18]): 32 µg/mL (≈ 121 µM)
- MIC (Klebsiella pneumoniae [19]): > 32 µg/mL
- IC50 [20]: 0.059 µM
- MPC (Enterobacter cloacae [21]): 8 µg/mL
- MIC (Klebsiella pneumoniae [22]): > 32 µg/mL
- MIC (Klebsiella pneumoniae [23]): 32 µg/mL (≈ 121 µM)
- MIC (Enterobacter cloacae [24]): 32 µg/mL (≈ 121 µM)
- MPC (Klebsiella pneumoniae [25]): 0.125 µg/mL
- MIC (Enterobacter cloacae [26]): 32 µg/mL (≈ 121 µM)
- MIC (Klebsiella pneumoniae [27]): > 32 µg/mL
- MPC (Enterobacter cloacae [28]): 4 µg/mL
- MIC (Escherichia coli [29]): 16 µg/mL (≈ 60.3 µM)

- AUC [30]: 18400 ng·h/mL
- Cmax [31]: 1700 ng/mL
- Cmax [32]: 4380 ng/mL
- bioavailability [33]: 67.6%
- remaining at 16 h [34]: 56%
- Tmax [35]: 48 min
- Tmax [36]: 30 min
- bioavailability [37]: 25.5%
- AUC [38]: 2090 ng·h/mL
- Cmax [39]: 7390 ng/mL
- Tmax [40]: 60 min
- bioavailability [41]: 48.1%
- AUC [42]: 7060 ng·h/mL
Structure (SMILES): CC(C)OC(=O)[C@@H](F)ON1C(=O)N2C[C@H]1CC[C@H]2[S@@+](C)[O-]
